In ChEMBL document CHEMBL1121680, “2,4-Diamino-5-benzylpyrimidines and analogues as antibacterial agents. 5. 3',5'-Dimethoxy-4'-substituted-benzyl analogues of trimethoprim” (J Med Chem, 1981):

How the values were obtained:
Dihydrofolate reductase [1] = target: T1, Dihydrofolate reductase (Rattus norvegicus, UniProt Q920D2); experiment: Compound was tested for inhibitory activity against Dihydrofolate Reductase of rat liver; details: read-out: I50
T1 sequence (Q920D2 whole entry): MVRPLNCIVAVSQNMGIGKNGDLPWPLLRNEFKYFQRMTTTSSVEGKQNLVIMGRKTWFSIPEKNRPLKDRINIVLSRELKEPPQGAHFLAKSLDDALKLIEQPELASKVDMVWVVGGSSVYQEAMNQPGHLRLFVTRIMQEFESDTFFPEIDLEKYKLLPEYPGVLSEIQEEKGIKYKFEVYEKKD

Dihydrofolate reductase [2] = target: T2, Dihydrofolate reductase (Escherichia coli, UniProt P0ABQ4); experiment: Compound was tested for inhibitory activity against Dihydrofolate reductase of E. coli; Value ranges from 0.5-0.7M; details: read-out: I50
T2 sequence (P0ABQ4 whole entry): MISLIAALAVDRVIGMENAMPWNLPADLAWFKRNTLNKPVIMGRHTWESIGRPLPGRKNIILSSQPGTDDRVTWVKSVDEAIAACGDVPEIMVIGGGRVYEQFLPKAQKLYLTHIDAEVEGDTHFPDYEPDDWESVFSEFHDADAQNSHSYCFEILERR

Dihydrofolate reductase [3] = target: T1, Dihydrofolate reductase; experiment: Inhibition of rat liver Dihydrofolate reductase.; details: read-out: I50
[4] = target: T3, Dihydrofolate reductase (Rattus norvegicus) (UniProt Q920D2); experiment: Compound was tested for inhibitory activity against Dihydrofolate reductase of rat liver at 10000 M
T3 sequence (whole entry): T1 sequence (Q920D2 whole entry)

[5] = target: T3, Dihydrofolate reductase (Rattus norvegicus); experiment: Compound was tested for inhibitory activity against Dihydrofolate reductase of rat liver at 1000 µM; details: 1000 M
Proteus vulgaris [6] = experiment: Antimicrobial activity against Proteus vulgaris CN329 in mice in experiment 2; assay type: functional, Mus musculus
Mus musculus [7] = experiment: Half-life in serum of mice after oral administration of 2 mg dose; assay type: functional, organism-based
Outline: (§1)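 Single po dose (10 or 2 mg per mouse) to groups of three mice (18–20 g); ~0.2 mL blood drawn from supraorbital plexus at 10–360 min and pooled; serum drug level assayed microbiologically with Bacillus pumilus as test organism. Half-life calculated from curve slopes once compound apparently evenly distributed.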

Staphylococcus aureus [8] = experiment: Antimicrobial activity against Staphylococcus aureus CN491 in mice in experiment 2; assay type: functional, Mus musculus
Mus musculus [9] = experiment: Concentration of compound in serum of mouse 180 min after oral administration of 2 mg dose; assay type: functional, organism-based; outline: as §1
Mus musculus [10] = experiment: Half-life in serum of mice after oral administration of 10 mg dose; assay type: functional, organism-based; outline: as §1
Streptococcus pyogenes [11] = experiment: Antimicrobial activity against streptococcus pyogenes CN10 in mice in experiment 3; assay type: functional, Mus musculus
Escherichia coli [12] = experiment: Antimicrobial activity against Escherichia coli CN348 in mice in experiment 2; assay type: functional, Mus musculus
Dihydrofolate reductase [13] = target: T1, Dihydrofolate reductase; experiment: Compound was tested for inhibitory activity against Dihydrofolate Reductase(DHFR) of rat liver; details: read-out: I50
Klebsiella pneumoniae [14] = experiment: Antimicrobial activity against Klebsiella pneumoniae CN3632 in mice in experiment 3; assay type: functional, Mus musculus
Escherichia coli [15] = experiment: Antimicrobial activity against Escherichia coli CN348 in mice in experiment 1; assay type: functional, Mus musculus
Streptococcus pyogenes [16] = experiment: Antimicrobial activity against streptococcus pyogenes CN10 in mice in experiment 1; assay type: functional, Mus musculus
Mus musculus [17] = experiment: Concentration of compound in serum of mouse 360 min after oral administration of 10 mg dose; assay type: functional, organism-based; outline: as §1
Streptococcus pyogenes [18] = experiment: Antimicrobial activity against streptococcus pyogenes CN10 in mice in experiment 2; assay type: functional, Mus musculus
Mus musculus [19] = experiment: Concentration of compound in serum of mouse 10 min after oral administration of 10 mg dose; assay type: functional, organism-based; outline: as §1
Staphylococcus aureus [20] = experiment: Antimicrobial activity against Staphylococcus aureus CN491 in mice in experiment 3; assay type: functional, Mus musculus
Mus musculus [21] = experiment: Concentration of compound in serum of mouse 180 min after oral administration of 10 mg dose; assay type: functional, organism-based; outline: as §1
Klebsiella pneumoniae [22] = experiment: Antimicrobial activity against Klebsiella pneumoniae CN3632 in mice in experiment 1; assay type: functional, Mus musculus
Mus musculus [23] = experiment: Concentration of compound in serum of mouse 90 min after oral administration of 10 mg dose; assay type: functional, organism-based; outline: as §1
Proteus vulgaris [24] = experiment: Antimicrobial activity against Proteus vulgaris CN329 in mice in experiment 1; assay type: functional, Mus musculus
Mus musculus [25] = experiment: Concentration of compound in serum of mouse 30 min after oral administration of 10 mg dose; assay type: functional, organism-based; outline: as §1
Mus musculus [26] = experiment: Concentration of compound in serum of mouse 360 min after oral administration of 2 mg dose; assay type: functional, organism-based; outline: as §1
Escherichia coli [27] = experiment: Antimicrobial activity against Escherichia coli CN348 in mice in experiment 3; assay type: functional, Mus musculus
Mus musculus [28] = experiment: Concentration of compound in serum of mouse 90 min after oral administration of 2 mg dose; assay type: functional, organism-based; outline: as §1
Mus musculus [29] = experiment: Concentration of compound in serum of mouse 10 min after oral administration of 2 mg dose; assay type: functional, organism-based; outline: as §1
Klebsiella pneumoniae [30] = experiment: Antimicrobial activity against Klebsiella pneumoniae CN3632 in mice in experiment 2; assay type: functional, Mus musculus
Staphylococcus aureus [31] = experiment: Antimicrobial activity against Staphylococcus aureus CN491 in mice in experiment 1; assay type: functional, Mus musculus
[32] = target: T3, Dihydrofolate reductase (Rattus norvegicus); experiment: Compound was tested for inhibitory activity against Dihydrofolate reductase of rat liver at 40000 M
[33] = target: T3, Dihydrofolate reductase (Rattus norvegicus); experiment: Percent inhibition of compound against Dihydrofolate Reductase of rat liver at 16000 M
[34] = target: T3, Dihydrofolate reductase (Rattus norvegicus); experiment: Compound was tested for inhibitory activity against Dihydrofolate reductase of rat liver at 10000; details: concentration not given here

## CCOc1c(OC)cc(Cc2cnc(N)nc2N)cc1OC
Dihydrofolate reductase [1]
  IC50: 620 µM
Dihydrofolate reductase [2]
  IC50: 0.0075 µM

## COc1cc(Cc2cnc(N)nc2N)cc(OC)c1OCCO
Dihydrofolate reductase [3]
  IC50: > 400 µM

## COc1cc(Cc2cnc(N)nc2N)cc(OC)c1OCCN1CCOCC1
Dihydrofolate reductase [3]
  IC50: > 440 µM

## COc1cc(Cc2cnc(N)nc2N)cc(OC)c1Oc1ccc([N+](=O)[O-])cc1
Dihydrofolate reductase [3]
  IC50: 50 µM

## COc1cc(Cc2cnc(N)nc2N)cc(OC)c1OCCCCCC(=O)O
Dihydrofolate reductase [3]
  IC50: 296 µM

## COc1cc(Cc2cnc(N)nc2N)cc(OC)c1OCCCN
[4]
  inhibition: 39%

## COc1cc(Cc2cnc(N)nc2N)cc(OC)c1Oc1ccc(N)cc1
[5]
  inhibition: 8%

## COc1cc(Cc2cnc(N)nc2N)cc(OC)c1OCc1ccccc1
Dihydrofolate reductase [3]
  IC50: 47 µM

## CCCCCOc1c(OC)cc(Cc2cnc(N)nc2N)cc1OC
Dihydrofolate reductase [3]
  IC50: 270 µM

## COC(=O)CCCCCOc1c(OC)cc(Cc2cnc(N)nc2N)cc1OC
Dihydrofolate reductase [3]
  IC50: 1100 µM

## C=CCOc1c(OC)cc(Cc2cnc(N)nc2N)cc1OC
Proteus vulgaris [6]
  ED50: >10 mg mouse-1
Mus musculus [7]
  T1/2: 21 min
Staphylococcus aureus [8]
  ED50: >10 mg mouse-1
Mus musculus [9]
  Concentration: 0.26 µg/mL
Mus musculus [10]
  T1/2: 66 min
Streptococcus pyogenes [11]
  ED50: 5.1 mg mouse-1
Escherichia coli [12]
  ED50: 11 mg mouse-1
Dihydrofolate reductase [13]
  IC50: 480 µM
Klebsiella pneumoniae [14]
  ED50: >10 mg mouse-1
Escherichia coli [15]
  ED50: 7.5 mg mouse-1
Streptococcus pyogenes [16]
  ED50: 12 mg mouse-1
Mus musculus [17]
  Concentration: 2.8 µg/mL
Streptococcus pyogenes [18]
  ED50: 4.3 mg mouse-1
Mus musculus [19]
  Concentration: 84 µg/mL
Staphylococcus aureus [20]
  ED50: 8.1 mg mouse-1
Mus musculus [21]
  Concentration: 27 µg/mL
Klebsiella pneumoniae [22]
  ED50: 4.6 mg mouse-1
Mus musculus [23]
  Concentration: 51 µg/mL
Proteus vulgaris [24]
  ED50: 10 mg mouse-1
Mus musculus [25]
  Concentration: 59 µg/mL
Mus musculus [26]
  Concentration: < 0.1 µg/mL
Escherichia coli [27]
  ED50: >10 mg mouse-1
Mus musculus [28]
  Concentration: 1 µg/mL
Mus musculus [29]
  Concentration: 18 µg/mL
Klebsiella pneumoniae [30]
  ED50: 10 mg mouse-1
Staphylococcus aureus [31]
  ED50: 2.5 mg mouse-1

## COc1cc(Cc2cnc(N)nc2N)cc(OC)c1OCCCN1CCCCC1
[32]
  inhibition: 20%

## COc1cc(Cc2cnc(N)nc2N)cc(OC)c1OCCCCN1C(=O)c2ccccc2C1=O
Dihydrofolate reductase [3]
  IC50: 54 µM

## COc1cc(Cc2cnc(N)nc2N)cc(OC)c1OCC1CO1 (centres undefined)
[33]
  inhibition: 23%

## COc1cc(Cc2cnc(N)nc2N)cc(OC)c1OCCCCCCN
Dihydrofolate reductase [3]
  IC50: 560 µM

## COc1cc(Cc2cnc(N)nc2N)cc(OC)c1OCCCN1CCN(C)CC1
[32]
  inhibition: 36%

## CCOC(=O)COc1c(OC)cc(Cc2cnc(N)nc2N)cc1OC
[32]
  inhibition: 12%

## COc1cc(Cc2cnc(N)nc2N)cc(OC)c1OCCCO
[34]
  inhibition: 24%
